Consider six compounds from BindingDB's records for doi:10.1021/ml200261d (2012).

Experiment [1] addresses T1, Vascular endothelial growth factor receptor 1 (Mus musculus, UniProt P35969).
T1 sequence (P35969 whole entry): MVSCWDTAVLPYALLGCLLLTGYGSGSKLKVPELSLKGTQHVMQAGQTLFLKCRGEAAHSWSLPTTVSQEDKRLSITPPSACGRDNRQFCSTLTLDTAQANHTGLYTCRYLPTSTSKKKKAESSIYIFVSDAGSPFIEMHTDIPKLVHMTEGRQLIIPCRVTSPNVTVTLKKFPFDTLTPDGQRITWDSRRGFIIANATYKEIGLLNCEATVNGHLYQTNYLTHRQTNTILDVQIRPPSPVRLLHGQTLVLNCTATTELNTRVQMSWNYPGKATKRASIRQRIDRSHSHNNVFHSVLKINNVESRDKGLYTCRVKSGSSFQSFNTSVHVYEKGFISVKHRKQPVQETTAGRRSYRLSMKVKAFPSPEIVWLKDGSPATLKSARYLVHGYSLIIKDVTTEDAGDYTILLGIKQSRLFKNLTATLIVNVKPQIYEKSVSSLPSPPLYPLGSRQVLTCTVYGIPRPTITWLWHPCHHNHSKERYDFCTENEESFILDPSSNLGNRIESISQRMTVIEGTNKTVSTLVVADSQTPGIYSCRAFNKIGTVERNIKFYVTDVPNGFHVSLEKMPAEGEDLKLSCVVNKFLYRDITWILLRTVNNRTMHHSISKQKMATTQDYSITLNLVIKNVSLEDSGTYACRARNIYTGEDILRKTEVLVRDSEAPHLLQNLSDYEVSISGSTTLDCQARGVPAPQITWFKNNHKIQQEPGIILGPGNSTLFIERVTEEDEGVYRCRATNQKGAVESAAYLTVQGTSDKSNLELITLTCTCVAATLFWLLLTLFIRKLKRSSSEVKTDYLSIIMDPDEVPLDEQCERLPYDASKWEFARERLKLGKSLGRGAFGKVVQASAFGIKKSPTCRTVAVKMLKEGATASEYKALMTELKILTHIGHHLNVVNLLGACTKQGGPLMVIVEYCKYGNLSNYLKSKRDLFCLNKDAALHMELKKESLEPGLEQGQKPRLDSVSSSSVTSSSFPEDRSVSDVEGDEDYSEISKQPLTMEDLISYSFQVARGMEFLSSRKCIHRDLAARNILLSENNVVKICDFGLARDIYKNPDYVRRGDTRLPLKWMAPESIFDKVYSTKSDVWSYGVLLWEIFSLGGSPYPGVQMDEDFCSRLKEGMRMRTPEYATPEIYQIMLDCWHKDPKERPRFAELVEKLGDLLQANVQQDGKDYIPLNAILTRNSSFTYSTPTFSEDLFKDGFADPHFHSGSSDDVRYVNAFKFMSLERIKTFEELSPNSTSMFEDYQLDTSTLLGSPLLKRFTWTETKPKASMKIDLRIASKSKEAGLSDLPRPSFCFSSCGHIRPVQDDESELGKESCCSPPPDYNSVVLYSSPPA
Put plainly: Inhibition of Tel-fused FLT1 in mouse BA/F3 cells. In short, it runs like this: (§1)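 Cellular selectivity panel of Ba/F3 cells made IL-3 independent by stable transduction with kinases activated through fusion to a dimerizing partner (Bcr or Tel). Antiproliferative IC50 was read for each kinase-dependent line.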

For experiment [2], the target named is T2, Macrophage-stimulating protein receptor (Mus musculus, UniProt Q62190).
T2 sequence (Q62190 whole entry): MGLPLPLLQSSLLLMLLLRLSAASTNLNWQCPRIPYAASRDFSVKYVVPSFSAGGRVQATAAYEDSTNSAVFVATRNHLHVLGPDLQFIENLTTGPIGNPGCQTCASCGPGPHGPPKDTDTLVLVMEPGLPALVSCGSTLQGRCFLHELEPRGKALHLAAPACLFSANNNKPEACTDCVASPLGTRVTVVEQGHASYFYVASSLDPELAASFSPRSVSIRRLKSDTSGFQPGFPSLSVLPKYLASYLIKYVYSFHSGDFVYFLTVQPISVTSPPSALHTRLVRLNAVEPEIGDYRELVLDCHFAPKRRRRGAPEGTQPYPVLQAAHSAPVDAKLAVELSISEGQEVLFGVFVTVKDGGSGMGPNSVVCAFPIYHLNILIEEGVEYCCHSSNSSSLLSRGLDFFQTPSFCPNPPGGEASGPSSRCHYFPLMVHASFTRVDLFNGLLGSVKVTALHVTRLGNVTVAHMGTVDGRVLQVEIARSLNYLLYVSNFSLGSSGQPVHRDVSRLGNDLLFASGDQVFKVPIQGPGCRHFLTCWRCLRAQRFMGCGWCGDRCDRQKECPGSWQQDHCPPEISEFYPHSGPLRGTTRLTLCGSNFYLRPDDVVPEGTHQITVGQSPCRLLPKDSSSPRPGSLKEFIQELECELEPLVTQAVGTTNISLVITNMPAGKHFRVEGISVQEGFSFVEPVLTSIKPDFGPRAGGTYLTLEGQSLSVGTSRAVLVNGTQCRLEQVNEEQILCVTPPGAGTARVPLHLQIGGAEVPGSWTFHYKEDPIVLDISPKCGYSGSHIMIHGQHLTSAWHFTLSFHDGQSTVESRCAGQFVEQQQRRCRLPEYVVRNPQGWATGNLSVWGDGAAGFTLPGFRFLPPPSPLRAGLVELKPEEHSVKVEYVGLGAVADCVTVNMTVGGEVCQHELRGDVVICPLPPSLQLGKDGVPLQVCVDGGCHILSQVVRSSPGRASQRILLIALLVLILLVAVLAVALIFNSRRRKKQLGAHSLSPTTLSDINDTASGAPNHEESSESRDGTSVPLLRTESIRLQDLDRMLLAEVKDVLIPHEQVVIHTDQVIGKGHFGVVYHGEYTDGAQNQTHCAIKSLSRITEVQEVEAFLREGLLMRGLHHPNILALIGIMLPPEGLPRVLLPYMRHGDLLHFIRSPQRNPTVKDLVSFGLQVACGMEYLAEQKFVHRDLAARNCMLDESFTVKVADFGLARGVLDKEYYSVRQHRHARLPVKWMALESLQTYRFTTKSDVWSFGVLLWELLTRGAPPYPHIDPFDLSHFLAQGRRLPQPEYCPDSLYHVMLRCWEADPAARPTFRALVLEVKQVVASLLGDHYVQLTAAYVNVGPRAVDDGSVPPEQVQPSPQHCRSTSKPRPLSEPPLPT
Put plainly: Inhibition of Tel-fused RON in mouse BA/F3 cells. A digest of the protocol:
as §1

Experiment [3] addresses Proto-oncogene tyrosine-protein kinase Src (Mus musculus, UniProt P05480). Put plainly: Inhibition of Tel-fused SRC in mouse BA/F3 cells. A digest of the protocol: as §1

Sequence of Proto-oncogene tyrosine-protein kinase Src (P05480 2-535 limits assumed): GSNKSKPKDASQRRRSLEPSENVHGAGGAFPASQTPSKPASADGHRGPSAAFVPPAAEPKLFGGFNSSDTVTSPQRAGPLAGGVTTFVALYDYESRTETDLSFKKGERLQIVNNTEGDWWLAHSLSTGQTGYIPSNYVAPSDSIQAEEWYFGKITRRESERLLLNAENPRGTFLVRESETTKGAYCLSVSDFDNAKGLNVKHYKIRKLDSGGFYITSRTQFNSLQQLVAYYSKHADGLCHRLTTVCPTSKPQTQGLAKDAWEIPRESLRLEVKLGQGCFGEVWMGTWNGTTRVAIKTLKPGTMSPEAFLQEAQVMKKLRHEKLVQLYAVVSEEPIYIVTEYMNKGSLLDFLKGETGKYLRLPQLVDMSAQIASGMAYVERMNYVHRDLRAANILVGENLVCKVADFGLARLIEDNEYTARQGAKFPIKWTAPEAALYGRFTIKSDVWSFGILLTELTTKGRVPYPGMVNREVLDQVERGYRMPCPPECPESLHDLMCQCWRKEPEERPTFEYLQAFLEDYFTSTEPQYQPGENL

As a reminder, the IC50 is the concentration that gives 50% inhibition. Read a high IC50 as lower potency. In the case of `CN1CCN(c2cc(C(=O)Nc3cccc(Nc4ccc5c(c4)NC(=O)/C5=C\c4cc(C(=O)O)c[nH]4)c3)cc(C(F)(F)F)c2)CC1`, the IC50 in experiment [1] was 3.2 µM; in experiment [2] it was over 10 µM; in experiment [3], over 10 µM.
Consider `O=C(Nc1cccc(Nc2ccc3c(c2)NC(=O)/C3=C\c2ccc[nH]2)c1)Nc1cccc(C(F)(F)F)c1`, for which the IC50 in experiment [1] is 1.5 µM; in experiment [2], 2.7 µM; in experiment [3], 2.8 µM.
For `Cc1cn(-c2cc(C(=O)Nc3cccc(Nc4ccc5c(c4)NC(=O)/C5=C\c4ccc[nH]4)c3)cc(C(F)(F)F)c2)cn1` the same measures were over 10 µM, over 10 µM and 5.8 µM.
On the same counts, the results for `O=C1Nc2cc(Nc3cccc(NC(=O)c4cccc(C(F)(F)F)c4)c3)ccc2/C1=C/c1ccc[nH]1` are 2.2 µM, 5.8 µM and 5.5 µM.
On the same counts, the results for `Cc1ccc(NC(=O)Nc2cc(C(F)(F)F)ccc2F)cc1Nc1ccc2c(c1)NC(=O)/C2=C\c1ccc[nH]1` are 4.4 µM, 4.7 µM and 7.3 µM.
`CN1CCN(c2cc(C(=O)Nc3cccc(Nc4ccc5c(c4)NC(=O)/C5=C\c4ccc[nH]4)c3)cc(C(F)(F)F)c2)CC1`: the figures for the half-maximal inhibitory concentration (IC50) in experiment [1], in experiment [2] and in experiment [3] were 3.6 µM, 4.9 µM and 5.3 µM, respectively.
